# Source: ChEMBL document CHEMBL1128174, “Enhanced D1 affinity in a series of piperazine ring substituted 1-piperazino-3-arylindans with potential atypical antipsychotic activity” (J Med Chem, 1995)
# “And” between values parts separate entries of the source, which are not always exact repeats. Equal entries are not always repeated.
# How the values were obtained:
# D(2) dopamine receptor = D(2) dopamine receptor (Rattus norvegicus, UniProt P61169); assay: Binding affinity against dopamine receptor D2
# D(2) dopamine receptor, sequence (P61169 whole entry): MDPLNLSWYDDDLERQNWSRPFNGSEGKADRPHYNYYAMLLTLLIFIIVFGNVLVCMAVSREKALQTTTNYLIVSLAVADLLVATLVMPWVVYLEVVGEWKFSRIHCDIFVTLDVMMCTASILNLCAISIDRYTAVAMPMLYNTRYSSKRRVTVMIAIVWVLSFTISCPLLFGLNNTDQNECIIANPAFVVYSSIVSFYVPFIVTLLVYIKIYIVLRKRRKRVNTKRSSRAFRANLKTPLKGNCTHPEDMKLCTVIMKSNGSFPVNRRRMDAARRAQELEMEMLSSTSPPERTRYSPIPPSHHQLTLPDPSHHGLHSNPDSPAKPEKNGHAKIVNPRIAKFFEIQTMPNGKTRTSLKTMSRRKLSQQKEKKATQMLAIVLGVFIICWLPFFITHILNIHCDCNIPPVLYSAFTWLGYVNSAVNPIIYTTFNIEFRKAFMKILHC
# D(1A) dopamine receptor = D(1A) dopamine receptor (Rattus norvegicus, UniProt P18901); assay: Binding affinity for dopamine receptor D1, activity is expressed as IC50 values.
# D(1A) dopamine receptor, sequence (P18901 whole entry): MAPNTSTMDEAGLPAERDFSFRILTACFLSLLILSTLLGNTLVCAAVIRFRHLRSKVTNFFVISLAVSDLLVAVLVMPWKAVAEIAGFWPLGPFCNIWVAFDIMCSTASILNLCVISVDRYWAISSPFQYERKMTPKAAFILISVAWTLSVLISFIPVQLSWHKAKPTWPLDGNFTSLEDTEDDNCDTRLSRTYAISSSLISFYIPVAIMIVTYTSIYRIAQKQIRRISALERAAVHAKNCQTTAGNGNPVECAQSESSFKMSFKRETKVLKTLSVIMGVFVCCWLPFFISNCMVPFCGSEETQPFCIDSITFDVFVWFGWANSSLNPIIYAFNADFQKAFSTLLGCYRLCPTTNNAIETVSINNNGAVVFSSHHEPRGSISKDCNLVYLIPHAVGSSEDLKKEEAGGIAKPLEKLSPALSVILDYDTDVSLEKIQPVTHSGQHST
# Rattus norvegicus [1] = species on record: Rattus norvegicus; assay: Cataleptogenic effect in rats; assay type: functional
# Outline: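 Rats scored on a vertical wire grid hourly 1–6 h after dosing; catalepsy counted when immobility lasted at least 15 s.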
# Mus musculus = species on record: Mus musculus; assay: Antagonism of methyl phenidate-induced gnawing behavior in mice; assay type: functional
# Outline: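 Test compound given ip (or sc) 2 h before methyl phenidate (60 mg/kg); mice housed in pairs on corrugated cardboard in gnawing cages, 5–9 pairs per dose.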
# [2] = biological target: 5-hydroxytryptamine receptor 2A (Rattus norvegicus, UniProt P14842); assay: Binding affinity for 5-hydroxytryptamine 2A receptor, activity is expressed as IC50 values.
# 5-hydroxytryptamine receptor 2A, sequence (P14842 whole entry): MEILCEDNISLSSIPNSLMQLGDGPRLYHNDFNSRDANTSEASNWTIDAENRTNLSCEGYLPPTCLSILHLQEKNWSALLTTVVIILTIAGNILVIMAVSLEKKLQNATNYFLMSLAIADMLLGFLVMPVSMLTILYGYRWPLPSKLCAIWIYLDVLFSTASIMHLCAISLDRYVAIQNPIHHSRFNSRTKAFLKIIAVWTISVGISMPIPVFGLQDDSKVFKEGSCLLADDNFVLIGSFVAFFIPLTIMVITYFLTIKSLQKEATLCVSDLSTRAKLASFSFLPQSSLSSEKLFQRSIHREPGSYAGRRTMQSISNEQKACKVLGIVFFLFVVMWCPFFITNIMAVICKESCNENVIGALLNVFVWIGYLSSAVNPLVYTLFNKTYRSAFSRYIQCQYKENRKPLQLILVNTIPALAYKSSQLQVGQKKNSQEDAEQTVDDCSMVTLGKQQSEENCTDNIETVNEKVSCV
# Rattus norvegicus [3] = species on record: Rattus norvegicus; assay: In vitro inhibition of [3H]5-HT uptake in rat brain (minus pons, medulla oblongata and cerebellum) homogenates.; assay type: functional
# Rattus norvegicus [4] = species on record: Rattus norvegicus; assay: In vitro inhibition of [3H]NE uptake in rat occipital lobe (plus temporal cortex) homogenates.; assay type: functional
# Rattus norvegicus [5] = species on record: Rattus norvegicus; assay: In vitro inhibition of [3H]dopamine uptake in rat corpus striatum homogenates.; assay type: functional
# [6] = Rattus norvegicus, read-out: ED50
# [7] = Rattus norvegicus, Corpus striatum
IC50 (D(2) dopamine receptor),IC50 (D(1A) dopamine receptor),SMILES,ED50 (Rattus norvegicus [1]; [6]),"ED50 (Mus musculus; Mus musculus, read-out: ED50)",other results
14 nM,66 nM,CC(C)c1ccc2c(c1)C(N1CCN(CCO)CC1)CC2c1ccc(F)cc1 (centres undefined),–,–,–
2800 nM,730 nM,OCCN1CCN(C2CC(c3ccccc3)c3ccccc32)CC1 (centres undefined),–,–,–
–,–,CN1CCN(C2CC(c3ccc(F)cc3)c3cccc(Cl)c32)CC1(C)C (centres undefined),> 41 µmol/kg,> 41 µmol/kg,–
–,–,CC1(C)CN(C2CC(c3ccc(F)cc3)c3ccc(Cl)cc32)CCN1CCO (centres undefined),3.7 µmol/kg,0.34 µmol/kg,–
–,–,CN1CCN(C2CC(c3ccccc3F)c3ccc(Cl)cc32)CC1(C)C (centres undefined),> 33 µmol/kg,34 µmol/kg,–
13 nM,38 nM,Cc1ccc2c(c1)C(N1CCN(C)CC1)CC2c1ccc(F)cc1 (centres undefined),–,–,–
61 nM,16 nM,CN1CCN(C2CC(c3ccccc3)c3ccc(Cl)cc32)CC1 (centres undefined),–,–,–
82 nM,16 nM,OCCN1CCN(C2CC(c3ccc(F)cc3)c3ccc(F)cc32)CC1 (centres undefined),–,–,–
–,–,CC1(C)CN(C2CC(c3ccc(F)cc3)c3ccc(C(F)(F)F)cc32)CCN1 (centres undefined),> 51 µmol/kg,2.7 µmol/kg,IC50 [2]: 7.5 nM
–,–,CN1CCN(C2CC(c3ccc(F)cc3)c3ccc(Br)cc32)CC1(C)C (centres undefined),9.4 µmol/kg,1.5 µmol/kg,–
86 nM,210 nM,COc1ccc2c(c1)C(N1CCN(CCO)CC1)CC2c1ccc(F)cc1 (centres undefined),–,–,–
–,–,CN1CCN(C2CC(c3cccc(F)c3)c3ccc(Cl)cc32)CC1(C)C (centres undefined),> 33 µmol/kg,> 33 µmol/kg,–
21 nM,1.1 nM,CC1(C)CN(C2CC(c3ccc(F)cc3)c3ccc(Cl)cc32)CCN1CCCO (centres undefined),< 17 µmol/kg,–,–
8.1 nM,17 nM,CN1CCN(C2CC(c3ccc(F)cc3)c3ccc(C(F)(F)F)cc32)CC1 (centres undefined),–,–,–
–,–,CCC1(CC)CN(C2CC(c3ccc(F)cc3)c3ccc(Cl)cc32)CCN1C (centres undefined),> 20 µmol/kg,> 81 µmol/kg,–
23 nM,51 nM,Cc1ccc2c(c1)C(N1CCN(CCO)CC1)CC2c1ccc(F)cc1 (centres undefined),–,–,–
120 nM,13 nM,CC1CN(C2CC(c3ccc(F)cc3)c3ccc(Cl)cc32)CC(C)N1C (centres undefined),> 36 µmol/kg,53 µmol/kg,–
–,–,CN1CCN(C2CC(c3ccc(F)cc3)c3c(Cl)cccc32)CC1(C)C (centres undefined),–,> 36 µmol/kg,–
63 nM,34 nM,CN1CCN(C2CC(c3ccc(Cl)cc3)c3ccc(Cl)cc32)CC1(C)C (centres undefined),–,> 69 µmol/kg,IC50 [2]: 32 nM
42 nM,690 nM,CS(=O)(=O)c1ccc2c(c1)C(N1CCN(CCO)CC1)CC2c1ccc(F)cc1 (centres undefined),–,–,–
–,–,Cc1ccc2c(c1)C(N1CCNC(C)(C)C1)CC2c1ccc(F)cc1 (centres undefined),> 29 µmol/kg,33 µmol/kg,–
–,–,Cc1ccc2c(c1)C(N1CCN(C)C(C)(C)C1)CC2c1ccc(F)cc1 (centres undefined),33 µmol/kg,1.4 µmol/kg,–

IC50 (D(2) dopamine receptor),IC50 (D(1A) dopamine receptor),SMILES,ED50 (Rattus norvegicus [1]; [6]),"ED50 (Mus musculus; Mus musculus, read-out: ED50)",other results
–,–,CN1CCN(C2CC(c3ccc(F)cc3)c3ccc(F)cc32)CC1 (centres undefined),–,–,IC50 (Rattus norvegicus [3]): 610 nM and 3900 nM
–,–,Fc1ccc(C2CC(N3CCN4CCCCC4C3)c3cc(Cl)ccc32)cc1 (centres undefined),4.1 µmol/kg,14 µmol/kg,–
13 nM,39 nM,CSc1ccc2c(c1)C(N1CCN(CCO)CC1)CC2c1ccc(F)cc1 (centres undefined),–,–,–
41 nM,19 nM,CC1CN(C2CC(c3ccc(F)cc3)c3ccc(Cl)cc32)C(C)CN1C (centres undefined),> 33 µmol/kg,> 66 µmol/kg,–
–,–,CN1CCN(C2CC(c3ccc(F)cc3)c3ccc(C(F)(F)F)cc32)CC1(C)C (centres undefined),5.2 µmol/kg,0.99 µmol/kg,–
–,–,CN1CCN(C2CC(c3ccc(F)cc3)c3ccc(Cl)cc32)CC12CCC2 (centres undefined),69 µmol/kg,1 µmol/kg,–
–,–,CC1CN(C2CC(c3ccc(F)cc3)c3ccc(Cl)cc32)CCN1C (centres undefined),9.3 µmol/kg,0.27 µmol/kg,–
–,–,CN1CCN(C2CC(c3ccc(F)cc3)c3ccc(Cl)cc32)CC12CCCCC2 (centres undefined),–,> 80 µmol/kg,–
–,–,CN1CCN(C2CC(c3ccccc3)c3ccccc32)CC1(C)C (centres undefined),> 36 µmol/kg,> 36 µmol/kg,–
–,130 nM,OCCN1CCN(C2CC(c3ccc(F)cc3)c3cccc(Cl)c32)CC1 (centres undefined),–,–,–
–,52 nM,"CC(C)N1CCN(C2CC(c3ccc(F)cc3)c3ccc(Cl)cc32)CC1(C)C (single isomer, unassigned; (+))",–,–,IC50 (Rattus norvegicus [3]): 2600 nM; IC50 (Rattus norvegicus [4]): 100 nM; IC50 (Rattus norvegicus [5]): 20 nM
–,51 nM,"OCCN1CCN(C2CC(c3ccc(F)cc3)c3ccc(Cl)cc32)CC12CCCC2 (single isomer, unassigned; (+))",–,–,IC50 (Rattus norvegicus [3]; Rattus norvegicus): 2400 nM; IC50 (Rattus norvegicus [4]; Rattus norvegicus): 440 nM; IC50 (Rattus norvegicus [5]; [7]): 120 nM
–,6.6 nM,"CN1CCN(C2CC(c3ccc(F)cc3)c3ccc(Cl)cc32)CC12CCCC2 (single isomer, unassigned; (+))",–,–,IC50 (Rattus norvegicus [3]; Rattus norvegicus): 1800 nM; IC50 (Rattus norvegicus [4]; Rattus norvegicus): 690 nM; IC50 (Rattus norvegicus [5]; [7]): 150 nM
–,0.66 nM,"CC(C)N1CCN(C2CC(c3ccc(F)cc3)c3ccc(Cl)cc32)CC1(C)C (single isomer, unassigned; (-))",–,–,IC50 (Rattus norvegicus [3]; Rattus norvegicus): 3500 nM; ED50 (Rattus norvegicus [1]): 7.1 µM/kg; IC50 (Rattus norvegicus [4]): 5600 nM; IC50 (Rattus norvegicus [5]): 1300 nM; ED50 (Mus musculus): 0.76 µM/kg
–,0.82 nM,CC(C)N1CCN(C2CC(c3ccc(F)cc3)c3ccc(Cl)cc32)CC1(C)C (stereo in doubt; 29),6.9 µmol/kg,–,ED50 (Mus musculus): 1.6 µM/kg
–,0.85 nM,CN1CCN(C2CC(c3ccc(F)cc3)c3ccc(Cl)cc32)CC12CCCC2 (stereo in doubt; 34),42 µmol/kg,1.7 µmol/kg,–
13 nM,1.9 nM,OCCN1CCN(C2CC(c3ccc(F)cc3)c3ccc(Cl)cc32)CC12CCCC2 (stereo in doubt; 35),–,–,ED50 (Rattus norvegicus [1]): 14 µM/kg; ED50 (Mus musculus): 1.6 µM/kg
–,–,CC1(C)CN(C2CC(c3ccsc3)c3ccc(Cl)cc32)CCN1 (stereo in doubt; 54),–,–,ED50 (Rattus norvegicus [1]): >35 µM/kg; ED50 (Mus musculus): 6.5 µM/kg
–,0.96 nM,CN1CCN(C2CC(c3ccc(F)cc3)c3ccc(Cl)cc32)CC12CCCC2 (stereo in doubt; (-)-34),–,–,ED50 (Rattus norvegicus [1]): 31 µM/kg; ED50 (Mus musculus): 1.2 µM/kg
5 nM,1 nM,OCCN1CCN(C2CC(c3ccc(F)cc3)c3ccc(Cl)cc32)CC12CCCC2 (stereo in doubt; (-)-35),–,–,ED50 (Rattus norvegicus [1]): 2.7 µM/kg; ED50 (Mus musculus): 0.49 µM/kg
–,–,CN1CCN(C2=Nc3cc(Cl)ccc3Nc3ccccc32)CC1 [CLOZAPINE],> 120 µmol/kg,98 µmol/kg,–

SMILES,IC50 (D(2) dopamine receptor),IC50 (D(1A) dopamine receptor),ED50 (Rattus norvegicus [1]; [6]),"ED50 (Mus musculus; Mus musculus, read-out: ED50)",other results
OCCN1CCN(C2CC(c3ccc(F)cc3)c3ccc(C(F)(F)F)cc32)CC1 (centres undefined),10 nM,23 nM,–,–,–
"CC1(C)CN(C2CC(c3ccc(F)cc3)c3ccc(Cl)cc32)CCN1 (single isomer, unassigned; (+))",12000 nM,1100 nM,–,–,IC50 (Rattus norvegicus [3]): > 100 nM; IC50 (Rattus norvegicus [4]): 290 nM; IC50 (Rattus norvegicus [5]): 29 nM; IC50 [2]: 3600 nM
"CN1CCN(C2CC(c3ccc(F)cc3)c3ccccc32)CC1(C)C (single isomer, unassigned; (+))",4900 nM,250 nM,–,–,IC50 (Rattus norvegicus [3]; Rattus norvegicus): 5200 nM; IC50 (Rattus norvegicus [4]): 76 nM; IC50 (Rattus norvegicus [5]): 25 nM; IC50 [2]: 650 nM
CN1CCN(C2CC(c3ccc(F)cc3)c3ccc(Cl)cc32)CC1(C)C (stereo in doubt; 28),–,1.3 nM,–,–,ED50 (Rattus norvegicus [1]): 25 µM/kg; IC50 [2]: 2.1 nM; ED50 (Mus musculus): 0.65 µM/kg
CN1CCN(C2CC(c3ccc(F)cc3)c3ccccc32)CC1(C)C (stereo in doubt; 39),29 nM,3 nM,> 70 µmol/kg,12 µmol/kg,IC50 [2]: 5.1 nM
CN1CCN(C2CC(c3ccc(F)cc3)c3ccc(Cl)cc32)CC1(C)C (stereo in doubt; (+)-28),–,620 nM,–,–,IC50 (Rattus norvegicus [3]): > 1000 nM; IC50 (Rattus norvegicus [4]): 68 nM; IC50 (Rattus norvegicus [5]): 16 nM
CN1CCN(C2CC(c3ccccc3)c3ccc(Cl)cc32)CC1(C)C (stereo in doubt; (+)-38),260 nM,15 nM,–,–,IC50 (Rattus norvegicus [3]; Rattus norvegicus): 5300 nM; IC50 (Rattus norvegicus [4]): 26 nM; IC50 (Rattus norvegicus [5]): 7.5 nM; IC50 [2]: 68 nM
CN1CCN(C2CC(c3ccc(F)cc3)c3ccc(F)cc32)CC1(C)C (stereo in doubt; (+)-40),1500 nM,88 nM,–,–,IC50 (Rattus norvegicus [3]): 3700 nM; IC50 (Rattus norvegicus [4]): 20 nM; IC50 (Rattus norvegicus [5]): 7.1 nM; IC50 [2]: 360 nM
CC1(C)CN(C2CC(c3ccsc3)c3ccc(Cl)cc32)CCN1 (stereo in doubt; (+)-54),6700 nM,440 nM,–,–,IC50 (Rattus norvegicus [3]): 2000 nM; IC50 (Rattus norvegicus [4]): 73 nM; IC50 (Rattus norvegicus [5]): 27 nM; IC50 [2]: 1100 nM
CN1CCN(C2CC(c3ccc(F)cc3)c3ccc(Cl)cc32)CC1(C)C (stereo in doubt; (-)-28),–,0.68 nM,–,0.48 µmol/kg,IC50 (Rattus norvegicus [3]): 7200 nM; ED50 (Rattus norvegicus [1]): 9.8 µM/kg; IC50 (Rattus norvegicus [4]): 6500 nM; IC50 (Rattus norvegicus [5]): 3200 nM; IC50 [2]: 1.1 nM
